Drawing on ChEMBL document CHEMBL4513216, “Probing the Open Global Health Chemical Diversity Library for Multistage-Active Starting Points for Next-Generation Antimalarials” (ACS Infect Dis, 2020), this text covers cytotoxicity for 71 compounds.

Each structure is given as a SMILES string.

The nature of this series: Toxicity liver stage against HepG2, at 10uM. It is filed as cell-based. Also on record: test concentration 10 uM, cell line HepG2-A16-CD81EGFP. Conditions: human, HepG2-A16-CD81EGFP cells; read-out: INHIBITION
In outline: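 Uninfected HepG2-A16-CD81EGFP cells, 3 × 10^3 per well, 1536-well, plated on prespotted compound at 10 μM final, parasite-free screening media added to match infected plates; puromycin 10 μM positive, DMSO 0.5% negative; run in parallel with 48 h PbLuc assay at 37 °C, 5% CO2; viability by CellTiter-Glo luminescence, normalized to controls.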
As for `COC(=O)c1cccc(C(=O)N(C)Cc2cccc(O)c2)c1`, the cytotoxicity at 10 µM was found to be 9.85%.

For the compound `Cc1ccc(CN2CCC3(CCCN3C(=O)C(C)C)CC2)o1`, the cytotoxicity at 10 µM was -5.9%. To `CN(C)C(=O)N1CCC2(CC1)C(=O)N(CC1CCOC1)c1ccccc12` (stereo unspecified) belongs 6.68%; to `COc1ccc(OC)c(C2CC(=O)Nc3nc(N4CCOCC4)sc32)c1` (stereo unspecified), 14.3%; to `CNc1nc2c(s1)C(c1ccc(Cl)cc1Cl)CC(=O)N2` (stereo unspecified), 7%. To `O=C(c1cnc2ccc(Cl)cc2c1NCc1ccco1)N1CCCCC1` belongs 4.38%; to `CC(=O)N1CCN(c2ccc3ccc(C(=O)NC4CCCC4)cn23)CC1`, 8.15%; to `CNc1nnc(CCn2nc(C)c(Br)c2C)s1`, 2.83%.

As for `COc1c(C2CC(=O)Nc3[nH]ncc32)cc2c(c1OC)OCO2` (stereo unspecified), the cytotoxicity at 10 µM was 3.66%. To `FC(F)(F)c1cc(C2CCCN(c3ncccn3)C2)n2ccnc2n1` (stereo unspecified) belongs 10.4%.

As for `Cc1cc(O)n2nc(C3CCN(C(=O)c4ccccn4)CC3)cc2n1`, the cytotoxicity at 10 µM was -3.36%.

`c1cc(C2CN(C3CCCC3)C2)n[nH]1`: the cytotoxicity at 10 µM worked out at 4%. For the compound `CS(=O)(=O)NCC(=O)NC1CCCN(c2ccccn2)C1` (stereo unspecified), the cytotoxicity at 10 µM came to 1.76%. To `CC1(C2CCN(CCCC(=O)O)CC2)CN(Cc2ccccc2)C(=O)O1` (stereo unspecified) belongs -21.9%; to `Fc1ccc(N2CCOC(Cc3cccnc3)C2)cc1` (stereo unspecified), -16.3%; to `Cn1cc(C(=O)N2CCCC2c2[nH]ncc2C(N)=O)cn1` (stereo unspecified), -7.05%. In the case of `CCC(=O)N1CCC(Cc2ccccc2-c2ccncc2)(C(N)=O)C1` (stereo unspecified), the cytotoxicity at 10 µM is -25.3%.

Regarding `Cc1cnc(Nc2nccnc2C2CCN(C)CC2)s1`, the cytotoxicity at 10 µM worked out at 2.52%.

Turning to `Cn1cc(C2CCCN2C(=O)c2cnc(C3CC3)s2)cn1` (stereo unspecified), the cytotoxicity at 10 µM is -2.05%. With `CCCC(NC(=O)c1cnccn1)c1nnc2ccccn12` (stereo unspecified), the cytotoxicity at 10 µM came to 11.1%. On to `CC(C(=O)N1CCOCC1)S(=O)(=O)Cc1nc(C(C)(C)C)no1` (stereo unspecified), for which the cytotoxicity at 10 µM is -3.82%. `O=C(NC1CCc2nccn2C1)c1ccc(NC2CC2)nc1` (stereo unspecified): the cytotoxicity at 10 µM is 9.93%. To `CN1CC(NC(=O)Nc2cnn(-c3ccccc3Cl)c2)CCC1=O` (stereo unspecified) belongs -1.54%; to `CCN(C(=O)Cn1cc(NC(=O)C(C)(C)C)cn1)c1ccccc1`, 3.49%; to `CCC1CN(C(=O)Cc2coc(-c3ccccc3)n2)CCO1` (stereo unspecified), 3.06%. Then `COC(=O)C(O)C1CCN(CCc2ccccn2)CC1` (stereo unspecified), with -7.64%. Then `Cc1noc(C)c1CN1CCN(C(=O)C(C(C)C)n2cncn2)CC1` (stereo unspecified), with 1.4%; and `COCC(NC(=O)c1cccnc1)c1cccc(C(F)(F)F)c1` (stereo unspecified), with -12.9%; and `COC(=O)c1ccoc1CN(C)Cc1cc(OC)c(OC)cc1C`, with -1.06%. As for `CCN(Cc1nc2c(cnn2C)c(=O)[nH]1)c1cccc(C)c1C`, the cytotoxicity at 10 µM was 1.66%. To `Cc1cnc(C(C)(C)NC(=O)NCc2ccon2)s1` belongs -6.75%. Then `CC(C)S(=O)(=O)N(C)C(=O)CCc1ccsc1`, with 5.2%; and `CCN1CCC(CNC(=O)c2cc(Cl)c[nH]2)CC1`, with -9.4%; and `CCC(CC)CS(=O)(=O)NC(=O)C1CCC1`, with -6.8%. To `COCCNC(=O)NCCCOC1CCCc2ccccc21` (stereo unspecified) belongs 11.7%. As to `CN(C)C(=O)COc1ccccc1CN1CCOC2(CCCC2)C1`, the cytotoxicity at 10 µM is -4.8%. Take `COc1ccc(NC(=O)NCc2cccc(N(C)C)n2)c(Cl)c1`: the cytotoxicity at 10 µM amounted to 21.8%. Then `CCC(C)NS(=O)(=O)Cc1cccc(NC(=O)c2cc[nH]c2C)c1` (stereo unspecified), with 3.77%; and `N#CCCNC(=O)c1ccn(-c2ccc3ccccn23)n1`, with 3.82%. Then `CN(C)CCO[C@H]1CN(C(=O)c2ccc[nH]2)[C@@H]2COC[C@H]12`, with 5.06%; and `CN(C)C(=O)N1CCC2(CC(=O)N(c3cccc(C#N)c3)C2)C1` (stereo unspecified), with 3.33%; and `NC(=O)c1ccc(C2CCCN2C(=O)CCn2nnc3ccccc32)s1` (stereo unspecified), with 3.92%. Then `Cc1ncsc1CCC(=O)NC1CCN(c2ncccc2C#N)CC1`, with 0.84%; and `COc1ccccc1OC1CCN(C(=O)c2cnc(C)cc2C)CC1`, with 4.36%; and `CC1(C)CN(C(=O)c2ccccc2-n2cncn2)CC1(C)O` (stereo unspecified), with -19.3%.

Take `C=C(C)COc1ccccc1CNCCc1cc(O)nc(C)n1`: the cytotoxicity at 10 µM was -1.6%. Then `Cc1ccc(-c2ccnc(NC(C)c3c(C)n[nH]c3C)n2)c(C)n1` (stereo unspecified), with 4.51%; and `CN(C)CC1(O)CCCN(C(=O)c2ccccc2-n2cccn2)C1` (stereo unspecified), with -20.6%; and `CCc1nc2c(c(NC3CC3)n1)CCN(C(=O)N1CCN(C)CC1)CC2`, with 0.445%. Then `CCn1nc(NC(=O)Cn2ccc(C(C)=O)n2)c2ccccc21`, with 12.8%; and `Cc1ccc(CN2CCC(n3cc(CN4CCC(O)CC4)nn3)CC2)s1`, with -3.53%. To `COC1CCN(c2cc(C(C)C)nc3ccnn23)C1` (stereo unspecified) belongs 0.343%; to `CC1CCN(CC(=O)N(Cc2ccccc2)Cc2nccs2)C1=O` (stereo unspecified), -0.0342%; to `O[C@]12CCNC[C@H]1CN(c1ncccc1Cl)CC2`, 10.2%. Turning to `CC(C)[C@H]1COC(=O)N1CC(=O)N1CCN(C(=O)c2ccco2)CC1`, the cytotoxicity at 10 µM came to 4.32%. Regarding `O=C1CCc2cc(S(=O)(=O)NCc3cc4n(n3)CCCNC4)ccc2N1`, the cytotoxicity at 10 µM was -5.38%. For the compound `Cc1cc(=O)n(CC(=O)Nc2cccc(Cl)c2)nc1C`, the cytotoxicity at 10 µM was -6.84%. Then `CNc1nc(CNC(=O)Nc2cccc(CC(F)(F)F)c2)cs1`, with -9.77%; and `CC(C)N(Cc1ccccn1)S(=O)(=O)N1CCCC1c1ccco1` (stereo unspecified), with -3.92%. With `O=C(NCCn1ccnc1)N1CCCC1c1cccs1` (stereo unspecified), the cytotoxicity at 10 µM is -7.51%. Then `CNc1cc(N2CCCC2CNCc2cnc(C)s2)ncn1` (stereo unspecified), with -3.78%. To `CC1CCN(C(=O)c2cccc3ncccc23)CC1` belongs 4.21%; to `O=C(NCc1cccnc1-n1cccn1)C1CC(=O)N(CC2CC2)C1` (stereo unspecified), 2.77%. To `CC(C)CC(=O)N[C@H](C)c1c(-c2ccc(Cl)cc2)noc1C(=O)O` belongs 4.76%; to `Cc1ccc(CN2CCn3c(CN(C)C(C)C)cnc3C2)s1`, 8.33%. Regarding `CS(=O)(=O)N1CC[C@@H]2[C@@H]1CCN2Cc1ccc2c(c1)OCO2`, the cytotoxicity at 10 µM is -5.96%.

Turning to `Cc1ccccc1CN1CCC2(CC1)CN(S(=O)(=O)c1ccccc1)C2`, the cytotoxicity at 10 µM is -2.78%. To `COCCNC(=O)[C@H]1C[C@@H]2CCN(c3ccncn3)C[C@H]2O1` belongs 2.4%. In the case of `CNC(=O)N1C[C@@H]2C[C@H](C(=O)NCc3cccnc3)[C@H](C1)O2`, the cytotoxicity at 10 µM was found to be 6.43%.

As to `CCc1nccc(CN2CCC(CNC(=O)C3CCC(C)CC3)C2)n1` (stereo unspecified), the cytotoxicity at 10 µM was -4.51%. To `O=C(NCc1ccccc1)[C@H]1C[C@H]2CN(C(=O)NC3CCCC3)C[C@@H]1O2` belongs 2.17%.
